# Screening data (PubChem BioAssay)
# MEX-5 binding – C. elegans MEX-5 TCR-2 RNA binding activity; activity score (negative = inhibition of binding), % at 10 µM; 0.38% of 300,000 active; MEX-5/FITC-TCR2 RNA binding, fluorescence polarization; active compounds read low; Q9XUB2;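 active = inhibition past about -25% in most replicates, and total fluorescence under double the plate's negative control median, limit read from the data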;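 note: 0% = DMSO and -100% = 5 µM competing unlabeled TCR2 RNA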
# Keap1 Nrf2 FP – disrupts human Keap1 binding to Nrf2 peptide | Q14145 | 0.15% of 340,000 active | AID 504523 | inhibition, % at 9.4 µM | Keap1 Kelch-Nrf2 peptide fluorescence polarization, 1536-well; in the data active = inhibition above about 12%;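 note: human Keap1 Kelch domain with fluorescein labeled Nrf2 9mer peptide probe; 0% = neutral control wells and 100% = peptide positive control; higher means more block of Keap1 binding to Nrf2 peptide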
# GRK2 aptamer HTS – human GRK2 inhibition via aptamer displacement; 0.59% of 330,000 active; P25098; bead flow cytometry, FAM-aptamer displacement from GRK2; inhibition of aptamer binding, % at 10 µM;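 active = inhibition of aptamer binding above 40%, roughly 3 SD of noise, on plates passing a quality check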;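 note: median bead fluorescence of bound FAM aptamer so fluorescent compounds give negative values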
# Target sequence (P25098 whole entry, looked up): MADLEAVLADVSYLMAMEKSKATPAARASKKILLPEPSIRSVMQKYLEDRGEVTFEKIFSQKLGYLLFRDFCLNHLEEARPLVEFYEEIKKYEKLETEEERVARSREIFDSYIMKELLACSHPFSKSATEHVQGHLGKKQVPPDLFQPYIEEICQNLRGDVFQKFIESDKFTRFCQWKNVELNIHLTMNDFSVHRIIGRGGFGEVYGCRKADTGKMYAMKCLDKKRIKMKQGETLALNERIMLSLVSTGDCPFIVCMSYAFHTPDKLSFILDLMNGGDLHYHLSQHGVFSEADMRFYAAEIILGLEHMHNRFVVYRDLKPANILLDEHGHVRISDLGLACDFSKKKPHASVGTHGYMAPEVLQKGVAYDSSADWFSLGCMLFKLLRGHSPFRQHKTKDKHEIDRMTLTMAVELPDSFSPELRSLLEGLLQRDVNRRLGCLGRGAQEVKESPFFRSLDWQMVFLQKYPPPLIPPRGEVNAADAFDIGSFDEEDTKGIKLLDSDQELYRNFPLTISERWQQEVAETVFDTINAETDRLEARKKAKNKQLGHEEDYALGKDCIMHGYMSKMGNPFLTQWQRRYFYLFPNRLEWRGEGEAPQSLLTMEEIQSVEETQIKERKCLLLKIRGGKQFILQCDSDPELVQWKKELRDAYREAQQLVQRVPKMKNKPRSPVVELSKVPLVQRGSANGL
# T cell modulator – modulates CD8 T cell binding to vesicles; 2C CD8+ T cell-vesicle binding, flow cytometry; active compounds read low; response (vesicle binding), % at 7 µM; 0.068% of 330,000 active;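 active = response, share of CD8 T cells binding vesicles, and their 90th percentile fluorescence all below set limits, cut at about 80% in these data, passing the limit was not always enough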;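 note: values below 100% mean blocked vesicle binding to the CD8+ T cells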
#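 material = purified 2C TCR transgenic mouse naive CD8+ T cells | controls = Unloaded micro-vesicles (low), QL9 vesicles with 0.7% DMSO (high) | detection = cytometric PE anti-B7-1 and Alexa647 anti-CD8 signals after 1% paraformaldehyde fixation | incubation = binding step 1.5 h, 37 °C, antibody labelling 20 min, ice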
# C-LANA FP – blocks KSHV LANA C-terminal domain binding to DNA; MBP-C-LANA/FAM-LBS DNA binding, fluorescence polarization; inhibition, % at 9 µM; 0.078% of 340,000 active;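 active = highest replicate inhibition at or above 60% at 9 µM, even if other replicates fall short; inactive = all replicates below 60% inhibition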;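 note: 0% = neutral control wells and 100% = 4 µM acridine orange control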
# EBV gp42 block – inhibitors of Epstein-Barr virus glycoprotein 42; 0.42% of 220,000 active; AID 1085; Fluorescence polarization binding assay, mP read-out; Q1HVG2; inhibition, % (tested at 21.74 µM); in the data active = inhibition above about 50%
# GRK2 inh confirm – confirmation of human GRK2 inhibitors displacing RNA aptamer. 4% of 2,000 active. AID 504451. aptamer displacement, % at 10 µM. bead-bound GRK2, FAM-aptamer displacement, flow cytometry. shares compounds with GRK2 aptamer HTS;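 active = aptamer displacement above 40%, near three times the noise of non-fluorescent compounds, on plates passing quality checks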;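 note: negative values mostly reflect intrinsic compound fluorescence rather than true enhancement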
# Aptamer quench – fluorescent aptamer quenching in GRK2 counter-screen dose response; shares compounds with GRK2 aptamer HTS; Fluorescent RNA aptamer beads, flow cytometry; active compounds read high; 110 tested, under 10 active; fluorescence change (kMESF span), kMESF (test concentration not listed);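 active = compounds whose bead fluorescence drops by more than 37 kMESF across the dose range, marking them as dye quenchers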
# Aptamer quench SP – quenches fluorescent RNA aptamer, GRK2 hit artifact; fluorescence response (% of DMSO), % at 10 µM; shares compounds with GRK2 aptamer HTS; Carboxyfluorescein RNA aptamer on beads, flow cytometry quenching; active compounds read low; 2,000 tested, under 10 active;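 active = compounds that quench the bead-bound fluorescent RNA probe, cutting fluorescence to under half of the solvent control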;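 note: counterscreen run without GRK2 so only probe quenching by compound is measured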
# GRK2 confirm 2 – human GRK2 inhibition confirmation, cherry pick 2; shares compounds with GRK2 aptamer HTS; inhibition of aptamer binding, % at 10 µM; bead-bound GRK2, FAM-aptamer displacement, flow cytometry; 360 tested, under 10 active; AID 504782;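 active = inhibition of aptamer binding above 40%, about triple the noise seen with nonglowing compounds, on plates passing quality control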;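 note: negative values mostly come from compounds that fluoresce themselves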
# FAM quench SP – quenches fluorescent RNA aptamer, GRK2 hit artifact | shares compounds with GRK2 aptamer HTS | carboxyfluorescein RNA aptamer beads, flow cytometry quenching; active compounds read low | fluorescence response vs DMSO, % at 10 µM | 360 tested, under 10 active | AID 588494;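 active = response vs DMSO under 50%, meaning signal dropped by over half, treated as fluorescence quencher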;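 note: labelled aptamer on streptavidin beads without GRK2 as a quench counter-screen; 100% = bead fluorescence of DMSO wells and lower means quenching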
# FAM quench PS1 – aptamer fluorescence quenching in GRK2 powder counter-screen; shares compounds with GRK2 aptamer HTS; Bead-bound FAM RNA aptamer fluorescence quenching, flow cytometry; active compounds read low; fluorescence ratio to DMSO, % at 11.1 µM; 35 tested, under 10 active; AID 588496;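 active = compounds that dim the fluorescent label, raw bead signal shifting by over 33 units between lowest and highest dose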
# * hit, by the source's call; i = inactive; ? = inconclusive; . = no result given. An excerpt weighted towards active compounds, which were near 1.3% of everything screened.
SMILES,MEX-5 binding,Keap1 Nrf2 FP,GRK2 aptamer HTS,T cell modulator,C-LANA FP,EBV gp42 block,GRK2 inh confirm,Aptamer quench SP,others
CC(CS(=O)(=O)c1ccc2c(c1)NC(=O)CS2)C(=O)NCc1ccccc1Cl (stereo unspecified),-7.7,-1.0,99.0*,338.9,9.8,.,78.4*,94.5,Aptamer quench=-3.2;FAM quench PS1=97.0
Cc1[nH]c(=O)c(C#N)c2c1COC(C)(C)C2,2.8,-3.8,0.0,187.9,0.8,-20.6,.,.,
CC1(C)N=C(SCC(=O)Nc2ccc(Cl)cc2)C(c2ccc(Cl)cc2)=N1,0.5,-3.3,33.0,586.9,1.7,-6.9,-3.4,95.3,
COCCCN1C(=O)C(=O)/C(=C(/O)c2ccc(S(=O)(=O)N3CCCCC3)cc2)C1c1ccc(O)cc1 (stereo unspecified),-2.0,-3.6,0.0,i,-0.5,.,-3.8,95.3,
Cc1ccc(C2CC(=O)Nc3cc4c(cc32)OCCO4)s1 (stereo unspecified),-2.5,-4.9,6.0,772.4,-1.0,-16.1,-2.1,101.0,
O=C(O)CC(C(=O)Nc1ccc(Cl)cc1Cl)C1CCCO1 (stereo unspecified),1.2,-2.0,3.0,324.4,0.9,-4.3,.,.,
C=CC(=O)Nc1sc2c(c1C(N)=O)CCCC2,1.0,-6.1,4.0,431.7,0.0,.,.,.,
O=C(Nn1cnnc1)c1ccc(Cl)cc1[N+](=O)[O-],-0.3,-2.1,93.0*,563.5,-0.6,.,-3.7,100.6,
CCOC(=O)c1[nH]c(COC(=O)CCCOc2ccccc2)c(C(=O)OCC)c1C,0.2,.,4.0,196.6,.,.,.,.,
O=[N+]([O-])c1ccc2nc(SCc3cn4cccnc4n3)[nH]c2c1,-0.7,0.7,89.0*,287.6,0.7,-13.9,-1.5,99.1,
CC(=O)Nc1ccc2c(O)cc(S(=O)(=O)O)cc2c1,.,0.6,.,.,11.7,.,.,.,
CSCC[C@H](NC(=O)c1cc([N+](=O)[O-])ccc1Cl)c1nc2ccccc2[nH]1,5.3,4.1,4.0,341.8,0.1,-4.5,.,.,
CCN1CCN(c2cc(C)c3cc(NC(=S)N(C)Cc4ccccc4)ccc3n2)CC1,0.0,-7.0,1.0,512.0,-1.7,.,1.3,97.9,
O=C(COC(=O)Cc1ccc(Cl)c(Cl)c1)NCc1ccco1,-1.1,-0.1,0.0,168.2,0.3,.,-3.0,100.7,
CCN(c1ccccc1)S(=O)(=O)c1ccc(OCC(F)(F)F)c(NC(=O)c2ccc(=O)[nH]c2)c1,.,4.0,.,.,-0.8,.,.,.,
COc1ccc(N2CCN(CCCNC(=O)c3ccc(CS(=O)(=O)c4ccc(OC)cc4)o3)CC2)cc1,0.9,1.6,0.0,331.2,2.9,.,.,.,
Cc1cc(Br)ccc1SCC(=O)OCC(=O)NCc1ccco1,-0.8,-6.6,52.0*,289.5,5.5,19.6,25.3,99.8,
Cc1sc2ncnc(NCCCN3CCCC3=O)c2c1C,0.5,0.5,0.0,270.2,-1.4,-9.7,.,.,
O=C(c1ccco1)N1CCN(C(=S)Nc2ccc(F)cc2)CC1,-4.5,2.1,0.0,426.8,4.2,.,.,.,
O=C(COC(=O)/C=C/c1cccc(F)c1)NC1CCCC1,.,-5.1,0.0,273.4,-0.3,.,.,.,
CC(C)CC1(C(=O)O)NC(c2ccccc2O)C2C(=O)N(C(C)C)C(=O)C21 (stereo unspecified),0.3,7.3,5.0,380.1,0.5,-22.6,.,.,
Cc1ccc2nc(Cl)c3cc(C(=O)NCCCN4CCCC4)sc3c2c1,-0.1,-3.4,0.0,266.6,-5.7,-1.7,.,.,
Cc1ccc(CNC(=O)CSc2nc3n[nH]c(C)c3c(=N)n2-c2cccc(C)c2)cc1,-0.4,1.6,99.0*,371.8,-0.6,-0.9,-1.4,100.6,
O=C(COC(=O)Cc1c(Cl)cccc1Cl)NCc1ccco1,.,-6.8,6.0,694.8,1.1,.,.,.,
Cc1nc2c3ccccc3nc(NNC(=O)CCC(=O)N3CCN(c4ccccc4)CC3)n2n1,-7.3,2.4,0.0,370.8,1.2,.,.,.,
SMILES,MEX-5 binding,Keap1 Nrf2 FP,GRK2 aptamer HTS,T cell modulator,C-LANA FP,EBV gp42 block,GRK2 inh confirm,Aptamer quench SP,others
CN(C)CCCn1cnc2c1c(=O)[nH]c(=O)n2Cc1ccccc1,3.8,-6.0,99.0*,214.2,-0.1,.,-0.5,92.3,
O=C(O)CC/C(=N/NC(=O)CNC(=O)C(c1ccccc1)c1ccccc1)c1ccccc1,-0.3,-2.2,90.0*,784.5,-0.5,-23.2,2.6,96.5,
COc1ccccc1/C=c1\sc2nc(-c3ccco3)nn2c1=O,-6.5,5.0,18.0,268.2,7.9,-11.1,.,.,
Cc1ccc(S(=O)(=O)NC(=NCc2ccccc2)c2ccc(F)cc2)cc1,-1.0,-2.1,0.0,311.2,-0.3,.,.,.,
CCSc1nnc(-c2ccncc2)o1,0.6,3.5,0.0,276.0,2.9,-9.0,.,.,
O=C(Nc1ccc(Cl)cn1)C1CCN(c2ncnc3c2nc2n3CCCCC2)CC1,2.1,-2.4,55.0*,143.1,1.3,.,-4.5,106.9,
Cc1ccc(OCC(=O)N2CCc3ccccc32)c([N+](=O)[O-])n1,0.3,-1.2,0.0,218.6,0.2,-10.2,.,.,
O=C(O)c1ccc2c(c1)C(=O)/C(=C\c1ccco1)C2=O,?,0.9,58.0*,403.1,69.6*,11.5,-3.9,93.7,
CN(C)CCCNC1=CC(=O)CC(c2ccccc2)C1 (stereo unspecified),2.9,-3.4,80.0*,817.2,-0.9,-16.4,-0.8,104.0,
